Assay results from ChEMBL document CHEMBL4699542, “Design and synthesis of novel methoxypyridine-derived gamma-secretase modulators” (Bioorg Med Chem, 2020).

Experiment: AUClast in CD-1 mouse at 1 mg/kg, iv administered as single dose measured up to 24 hrs
Format: ADME, organism-based
Set-up: route intravenous, dose 1 mg/kg, time <=24
Conditions: in vivo
Method in brief: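 Male CD-1 mice, 6–8 weeks old, single dose by tail vein (1 mg/kg, 3% NMP/45% PEG300/12% ethanol/40% water) or oral gavage (5 mg/kg, 5% NMP/95% PEG300). Retro-orbital plasma sampled 0.083 (iv only) to 24 h, n=3/timepoint, and analysed by HPLC/MS/MS. Non-compartmental analysis. Half-life taken from the terminal phase using ≥3 non-zero points after Tmax.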

CCn1nc2c(c1Nc1nc(-c3ccc(-n4cnc(C)c4)c(OC)n3)cs1)CCC2
AUClast: 376 ng·h/mL
